Calb FLC – affects C. albicans growth with fluconazole | C. albicans CaCi-2 (fluconazole-resistant clinical isolate) + fluconazole, Alamar Blue growth, 48 h | 300,000 tested, 0.57% active | AID 1979 | growth inhibition, % (concentration not given with the values);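 active means growth inhibition above about 58% in most replicates, limit read from the data, passing the limit was not always enough; inconclusive means exactly half the replicates above a set limit; inactive means most replicates below a set limit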;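 further: all wells also contain fluconazole at 8 µg/ml as a sub-toxic cotreatment; 0% = median of DMSO wells and 100% = median of geldanamycin control wells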
SR-BI DiI inh – blocks mouse SR-BI lipid uptake from DiI-HDL; 320,000 tested, 0.96% active; ldlA[mSR-BI] CHO cells, DiI-HDL uptake fluorescence, 3 h; inhibition, % at 12.5 µM;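 active means mean replicate inhibition of at least 70% and a set share of replicates each scoring 70 or more; inconclusive means meets just one of the two criteria; inactive means fails both criteria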;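 further: 0% = median of neutral control wells and 100% = median of positive control wells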
Target sequence (Q61009 whole entry, looked up): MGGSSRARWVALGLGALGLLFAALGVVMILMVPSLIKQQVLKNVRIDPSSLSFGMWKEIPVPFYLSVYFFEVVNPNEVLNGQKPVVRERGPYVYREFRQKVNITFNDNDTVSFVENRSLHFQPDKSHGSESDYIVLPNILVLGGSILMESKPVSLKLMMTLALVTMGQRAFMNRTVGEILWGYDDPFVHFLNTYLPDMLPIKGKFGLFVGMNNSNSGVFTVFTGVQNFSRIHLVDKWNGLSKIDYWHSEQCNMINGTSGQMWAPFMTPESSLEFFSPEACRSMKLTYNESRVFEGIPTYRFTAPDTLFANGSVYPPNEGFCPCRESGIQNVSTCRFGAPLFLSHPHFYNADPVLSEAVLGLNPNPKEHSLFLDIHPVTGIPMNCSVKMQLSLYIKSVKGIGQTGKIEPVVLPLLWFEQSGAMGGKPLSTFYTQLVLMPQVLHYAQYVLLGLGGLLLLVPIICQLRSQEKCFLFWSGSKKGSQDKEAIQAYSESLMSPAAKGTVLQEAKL
Ins promoter up – MIN6 insulin promoter up-regulation; MIN6 insulin promoter-GFP reporter, high-content imaging; stronger effect = higher value; z-score at 5 µM; 190,000 tested, 0.3% active;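 active means z-score above 3 at 5 µM with at least 500 cells counted in the well; inconclusive means wells under 500 cells, flagged as cytotoxic or low count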
SR-BI uptake up – activators of SR-BI mediated HDL lipid uptake; CHO ldlA[mSR-BI] cells, DiI-HDL uptake fluorescence, 3 h; 100 = double the neutral-control signal; activation, % at 12.5 µM; AID 504775; 320,000 tested, 0.096% active;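 active means mean replicate activation of at least 60% and every replicate at or above 60%; inconclusive means mean or all-replicate condition met, but not both; inactive means mean below 60% and not all replicates reaching 60%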;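 further: 0% = median plate neutral-control signal and 100% = twice that signal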
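material = CHO ldlA[mSR-BI] cells | medium = Ham's F12 with 0.5% BSA, HEPES 25 mM, pH 7.4 | reagent = fluorescent DiI-HDL, 10 µg/mL final | compound dosing = single-point compound dose | incubation = 3 h, 37 °C | measured by = bottom-read fluorescence, 550/595 nm | measure = HDL uptake via cellular fluorescence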
m5-HT2A agonist – agonists of mouse serotonin 5-HT2A receptor (HTR2A); CHO-K1 mHTR2A beta-arrestin complementation, luminescence; percent of 30 µM serotonin response; AID 624169; 360,000 tested, 0.66% active; activation, % at 7.6 µM;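 active means activation above a run cutoff, the mean activation of all tested compounds plus 3 SD, cut at about 14% in these data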;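 further: 0% = plate median of compound wells and 100% = 30 µM serotonin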
MIN6 prolif-1 – induces beta-cell replication in MIN6 cells | 330,000 tested, 0.29% active | proliferation, % at 10 µM | AID 2380 | MIN6 cells proliferation, ATPlite luminescence, 48 h; cells starved in 0.2% serum; 100% = growth in 10% serum;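 active means compounds whose signal lies at least 3.5 SD above the mean of all wells on their plate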;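 further: 0% = DMSO-treated cells in low-serum medium and 100% = 10% serum control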
MIN6 prolif-2 – MIN6 beta-cell replication induction, confirmed | shares compounds with MIN6 prolif-1 | MIN6 beta-cell proliferation, ATPlite luminescence, 48 h; cells kept in 0.2% serum; scaled between 0.2% and 10% serum | proliferation increase, % at 50 µM | 920 tested, under 10 active | AID 463095;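 active means proliferation increase above 40% at any of the four tested concentrations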
DiI quench – DiI fluorescence quenching in cell-free counter-screen. 470 tested, 20% active. cell-free DiI-HDL fluorescence quenching, 30 min. AID 540326. AC50, µM (top dose mostly 35 µM), inactives show top-dose activity change, negative = quenching. shares compounds with SR-BI DiI inh;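 active means quenching, a falling signal, with AC50 below a set limit tied to the top valid dose, actives reach about 32 µM in these data; inconclusive means no clear call, values can overlap the other calls; inactive means rising signal, and the rest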
MOR ag counter – counter-screen for mouse HTR2A agonists: human mu opioid receptor agonists; 2,300 tested, 5.3% active; U2OS OPRM1 beta-arrestin PathHunter, luminescence; DMSO 0%, DAMGO 9.3 µM 100%; shares compounds with m5-HT2A agonist; activation, % at 9.3 µM;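 active means mean activation above the mean of DMSO-only wells plus 3 SD, cut at about 0.5% in these data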
m5-HT2A ag conf – mouse HTR2A agonism confirmed | shares compounds with m5-HT2A agonist | CHO-K1 PathHunter beta-arrestin recruitment, luminescence; DMSO 0%, 30 µM serotonin 100% | activation, % at 7.6 µM | 2,300 tested, 19% active | AID 624381;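 active means mean activation across triplicates above the hit threshold derived in the original primary screen, cut at about 15% in these data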
* hit, by the source's call; i = inactive; u = inconclusive; x = no result given. Shown are actives, neighbours in structure and some others; about 2.4% of the full set was active somewhere.

SMILES	Calb FLC	SR-BI DiI inh	Ins promoter up	SR-BI uptake up	m5-HT2A agonist	MIN6 prolif-1	DiI quench	others
CC(C)[C@H](NC(=O)c1ccco1)C(=O)OCC(=O)c1ccc2c(c1)NC(=O)CO2	-11	-20	x	20	1	1	-5%
Cc1ccc(NS(=O)(=O)c2ccc(C(=O)NNC(=O)c3ccccc3O)cc2)cc1	-3	120*	x	-120	-3	-7	0.46µM*
Cc1cc(NC(=O)CSc2c3c(nc4ccccc24)CCC3)no1	-4	22	0.33	-22	15*	16*	x	MIN6 prolif-2=-6;MOR ag counter=-1;m5-HT2A ag conf=-5
COc1ccc(Cl)cc1Cn1c(C)c(C(=O)NCc2cccc([N+](=O)[O-])c2)sc1=O	x	x	x	x	-2	x	x
CC[C@@H](C)[C@H](NC(=O)Cc1c(C)c2cc3c(C)c(C)oc3c(C)c2oc1=O)C(=O)O	3	95*	x	-95	-2	-3	-3%
Cc1ccccc1CN1CCN(C(=O)c2ccc(S(=O)(=O)NCc3ccco3)cc2)CC1	x	64	x	-64	-2	0	-2%
Cc1cc(C)cc(N2CN=C3SCC(=O)N3C2)c1	-12	u	-0.05	-71	-1	-2	-3%
O=C(N[C@@H]1C/C=C\C[C@H](CC(=O)N(CCO)Cc2ccccc2)C(=O)NC[C@@H](c2ccccc2)OC1=O)OCC1c2ccccc2-c2ccccc21	x	85*	x	-85	-5	-6	1%
Cc1csc(SCC(=O)NCCc2ccc(Cl)cc2)n1	27	-11	-0.42	11	0	6	x
O=C(Nc1nc2c(s1)COc1ccccc1-2)c1cccs1	35	27	-0.55	-27	-5	-6	x
Cc1ccccc1-n1ncc(C(C)NS(=O)(=O)c2ccccc2Cl)c1C (stereo not given)	3	-7	x	7	-7	0	x
COC(=O)c1ccccc1COc1cccn2c(N(C)C(=O)CCC3CCCC3)c(C)nc12	x	x	x	x	-1	x	x
CC(=O)c1c(C)[nH]c(C(=O)Nc2ccc(C)c(S(=O)(=O)Nc3ccc(C)cc3C)c2)c1C	32	83*	0.35	-83	-8	-7	11%
CCS(=O)(=O)c1ccc(Sc2nncn2C)c([N+](=O)[O-])c1	-10	-17	-0.21	17	15*	7.7*	x	MIN6 prolif-2=-6;MOR ag counter=0;m5-HT2A ag conf=4
CC(=O)Oc1ccccc1Cn1c(C)c(C(=O)N(C)Cc2ccc(F)cc2)sc1=O	x	x	x	x	-1	x	x
CC(=O)c1ccc(-c2ccc(C(=O)Nc3nc(C)c(C(C)=O)s3)o2)cc1	x	50	x	-50	6	-1	-4%
COC(=O)c1cc2c(ccn2-c2ccc(F)cc2)n1Cc1ccc(C#N)cc1	-8	78*	-0.76	-78	0	-2	2%
CCN(CC)S(=O)(=O)c1cc(NC(=O)c2cc(-c3ccccn3)nc3ccccc23)ccc1C	-9	49	-0.82	-49	-3	2	x
Cc1cccc(NC(=O)C(C)Oc2ccc(C)nc2[N+](=O)[O-])c1 (stereo not given)	x	15	x	-15	4	-1	x
Cc1ccsc1C(=O)OCC(=O)NCCNC(=O)COC(=O)c1sccc1C	12	-17	x	17	2	6	x
N#Cc1sc2nc(C3CC3)cc(-c3ccc(Cl)cc3)c2c1N	u	u	x	-71	3	0	1%
O=C(NCc1ccc(F)cc1)c1ccccc1OCc1ccccc1	4	-3	-0.87	3	0	-2	x
Cc1ccc(S(=O)(=O)N(C)c2c(C)ccc(S(=O)(=O)N3CCN(C)CC3)c2C)cc1	-1	-41	x	41	-1	-1	x
CC[C@]12c3[nH]c4ccc(Cl)cc4c3CCN1C(=O)[C@@H](CC(=O)NCCCn1ccnc1)C[C@@H]2C(=O)N1CCN(C(=O)c2ccco2)CC1	x	-10	x	10	7	x	x
O=C(c1ccc(S(=O)(=O)NCc2ccco2)cc1)N1CCN(Cc2ccc3c(c2)OCO3)CC1	-3	u	0.2	-71	11	-5	0%
SMILES	Calb FLC	SR-BI DiI inh	Ins promoter up	SR-BI uptake up	m5-HT2A agonist	MIN6 prolif-1	DiI quench	others
O=C(Nc1ccc(-c2nc3ccccc3[nH]2)cc1)c1cccc(N2C(=O)CCC2=O)c1	5	9	0.26	-9	5	-1	x
O=C(NCCn1cc(SCc2ccccc2)c2ccccc21)c1c(F)cccc1F	-3	u	-0.18	-71	-12	-7	-12%
Cc1ccc(/C=C/C(=O)Nc2sc3c(c2C#N)CCCC3)o1	-17	75*	-0.22	-75	-1	-6	-5%
O=C(O)CC(C(=O)Nc1cccc(C(F)(F)F)c1)C1CCCO1 (stereo not given)	-15	-17	0.06	17	1	-1	-3%
COCCCNC(=O)CN(c1ccc(F)cc1)S(=O)(=O)c1ccc2c(c1)OCCO2	-1	x	x	x	-7	6.0*	x	MIN6 prolif-2=-1
CCc1ccc(S(=O)(=O)Nc2ccc(Cl)cn2)cc1	49	-17	x	17	-1	4.9*	x	MIN6 prolif-2=4
COc1ccc(NC(=O)Cc2csc(NC(=O)Nc3ccccc3OC)n2)c(OC)c1	-1	64	x	-64	-3	-1	x
CCOC(=O)N1CCN(CC(O)COC2CC(C)CCC2C(C)C)CC1 (stereo not given)	-11	78*	-0.52	-78	5	-2	-4%
CCOC(=O)Nc1cccc(NC(=O)c2cc(OC)cc(OC)c2)c1	17	74*	x	-74	0	1	10%
COc1ccc(CCN2CC(C(=O)NCc3cc(C(C)C)no3)CCC2=O)cc1 (stereo not given)	1	-12	x	12	1	-3	-2%
COc1cc(NC(=O)C2CC(c3c(F)cccc3Cl)=NO2)c(OC)cc1Cl (stereo not given)	3	82*	x	-82	-3	-3	0%
CC(C)NC(=O)C1(C)CN(S(C)(=O)=O)CC(=O)N1Cc1ccco1 (stereo not given)	x	x	x	x	0	x	x
Nc1nc(NCc2ccc(Cl)cc2)nc(NCCO)c1[N+](=O)[O-]	-1	25	-2.3	-25	4	0	x

From PubChem
